Measurements taken from ChEMBL document CHEMBL2346518, “Synthesis and evaluation of nicotinamide derivative as anti-angiogenic agents” (Bioorg Med Chem Lett, 2013).
Activity calls are given as the source filed them.

Experiments:
HUVEC [1] = assay: Inhibition of VEGF-induced human HUVEC cell proliferation at 10 to 100 nM incubated 1 hr prior to VEGF-challenge measured after 24 hrs by BrdU incorporation assay; type: functional, cell-based
Summary of the method: (§1)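 HUVECs pretreated 1 h with compound (100 nM single point, or 10, 50, 100 nM), then VEGF 10 ng/ml for 24 h. BrdU incorporation detected with anti-BrdU monoclonal antibody and peroxidase secondary, absorbance at 450 nm. Means of three experiments ± SD. ANOVA/Dunnett.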

[2] = target: Vascular endothelial growth factor receptor 2 (Homo sapiens) (UniProt P35968); assay: Inhibition of VEGF-induced VEGFR2 in human HUVEC cell assessed as AKT phosphorylation at Ser473 incubated 1 hr prior to VEGF-challenge measured after 30 mins by Western blot analysis
Summary of the method: (§2)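 HUVECs pretreated 1 h with compound (10, 50 or 100 nM), then stimulated with VEGF 10 ng/ml. Phospho-VEGFR2 read at 5 min and phospho-Akt at 30 min by Western blot.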

HUVEC [3] = assay: Inhibition of VEGF-induced human HUVEC cell migration incubated 1 hr prior to VEGF-challenge measured after 24 hrs by Trans-well assay; type: functional, cell-based
Summary of the method: (§3)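 Boyden chamber with 8 μm pore membrane. HUVECs in upper chamber with compound in 0.1% EBM; VEGF 10 ng/ml in lower chamber. Cells that migrated through the pores counted after 24 h. Means of three experiments ± SD. ANOVA with Dunnett's test.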

HUVEC [4] = assay: Inhibition of VEGF-induced human HUVEC cell capillary tube formation incubated prior to VEGF-challenge; type: functional, cell-based
Summary of the method: (§4)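 HUVECs pretreated 1 h with compound, then seeded at 4 to 7 × 10⁴ cells on growth-factor-reduced Matrigel in EBM with or without VEGF 10 ng/ml. Tubular structures photographed after 6 h at ×100. Means of three experiments ± SD. ANOVA/Dunnett.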

[5] = target: Vascular endothelial growth factor receptor 2 (Homo sapiens) (UniProt P35968); assay: Inhibition of VEGF-induced VEGFR in human HUVEC cell assessed as AKT phosphorylation at Ser473 at 10 to 100 nM incubated 1 hr prior to VEGF-challenge measured after 30 mins by Western blot analysis; summary of the method: as §2
Aorta = assay: Inhibition of VEGF-induced microvessel sprouting around Sprague-Dawley rat aortic rings; type: functional, tissue-based
Summary of the method: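 Aortas from Sprague-Dawley rats cleaned of periadventitial fat and cut into 1–1.5 mm rings. Rings embedded in Matrigel with VEGF ± compound (10, 50, 100 nM); medium alone as control. Sprouts fixed and photographed after 7 days at ×100. Three independent experiments.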

HUVEC [6] = assay: Inhibition of VEGF-induced human HUVEC cell migration incubated 1 hr prior to VEGF-challenge measured after 24 hrs by wound healing assay; type: functional, cell-based
Summary of the method: (§5)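 Wound made with a scraper in near-confluent HUVECs. Cells pretreated 1 h with compound (10–100 nM), then migration induced with VEGF 10 ng/ml. Wound area photographed after 24 h.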

HUVEC [7] = assay: Inhibition of VEGF-induced human HUVEC cell migration at 10 nM incubated 1 hr prior to VEGF-challenge measured after 24 hrs by Trans-well assay; type: functional, cell-based; summary of the method: as §3
[8] = target: Vascular endothelial growth factor receptor 2 (Homo sapiens) (UniProt P35968); assay: Inhibition of VEGF-induced VEGFR2 phosphorylation at Tyr1175 in human HUVEC cell incubated 1 hr prior to VEGF-challenge measured after 5 mins by Western blot analysis; summary of the method: as §2
HUVEC [9] = assay: Inhibition of VEGF-induced human HUVEC cell proliferation incubated 1 hr prior to VEGF-challenge measured after 24 hrs by BrdU incorporation assay; type: functional, cell-based; summary of the method: as §1
HUVEC [10] = assay: Inhibition of VEGF-induced human HUVEC cell migration at 10 to 100 nM incubated 1 hr prior to VEGF-challenge measured after 24 hrs by wound healing assay; type: functional, cell-based; summary of the method: as §5
[11] = target: Vascular endothelial growth factor receptor 2 (Homo sapiens) (UniProt P35968); assay: Inhibition of VEGF-induced VEGFR2 phosphorylation at Tyr1175 in human HUVEC cell incubated 1 hr prior to VEGF-challenge measured after 5 mins by PathScan ELISA
Summary of the method: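 HUVECs given compound (10, 50 or 100 nM) 1 h before 5 min VEGF (10 ng/ml). VEGFR2 Tyr1175 phosphorylation measured by PathScan ELISA. Means of three experiments ± SD. ANOVA with Dunnett's post-hoc test.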

HUVEC [12] = assay: Inhibition of VEGF-induced human HUVEC cell capillary tube formation at 10 to 100 nM incubated prior to VEGF-challenge; type: functional, cell-based; summary of the method: as §4
[13] = target: Vascular endothelial growth factor receptor 2 (Homo sapiens) (UniProt P35968); assay: Inhibition of VEGF-induced VEGFR phosphorylation at Tyr1175 in human HUVEC cell at 10 to 100 nM incubated 1 hr prior to VEGF-challenge measured after 5 mins by Western blot analysis; summary of the method: as §2

Measured: inhibition

Chain of Vascular endothelial growth factor receptor 2 (Homo sapiens) (P35968 whole entry): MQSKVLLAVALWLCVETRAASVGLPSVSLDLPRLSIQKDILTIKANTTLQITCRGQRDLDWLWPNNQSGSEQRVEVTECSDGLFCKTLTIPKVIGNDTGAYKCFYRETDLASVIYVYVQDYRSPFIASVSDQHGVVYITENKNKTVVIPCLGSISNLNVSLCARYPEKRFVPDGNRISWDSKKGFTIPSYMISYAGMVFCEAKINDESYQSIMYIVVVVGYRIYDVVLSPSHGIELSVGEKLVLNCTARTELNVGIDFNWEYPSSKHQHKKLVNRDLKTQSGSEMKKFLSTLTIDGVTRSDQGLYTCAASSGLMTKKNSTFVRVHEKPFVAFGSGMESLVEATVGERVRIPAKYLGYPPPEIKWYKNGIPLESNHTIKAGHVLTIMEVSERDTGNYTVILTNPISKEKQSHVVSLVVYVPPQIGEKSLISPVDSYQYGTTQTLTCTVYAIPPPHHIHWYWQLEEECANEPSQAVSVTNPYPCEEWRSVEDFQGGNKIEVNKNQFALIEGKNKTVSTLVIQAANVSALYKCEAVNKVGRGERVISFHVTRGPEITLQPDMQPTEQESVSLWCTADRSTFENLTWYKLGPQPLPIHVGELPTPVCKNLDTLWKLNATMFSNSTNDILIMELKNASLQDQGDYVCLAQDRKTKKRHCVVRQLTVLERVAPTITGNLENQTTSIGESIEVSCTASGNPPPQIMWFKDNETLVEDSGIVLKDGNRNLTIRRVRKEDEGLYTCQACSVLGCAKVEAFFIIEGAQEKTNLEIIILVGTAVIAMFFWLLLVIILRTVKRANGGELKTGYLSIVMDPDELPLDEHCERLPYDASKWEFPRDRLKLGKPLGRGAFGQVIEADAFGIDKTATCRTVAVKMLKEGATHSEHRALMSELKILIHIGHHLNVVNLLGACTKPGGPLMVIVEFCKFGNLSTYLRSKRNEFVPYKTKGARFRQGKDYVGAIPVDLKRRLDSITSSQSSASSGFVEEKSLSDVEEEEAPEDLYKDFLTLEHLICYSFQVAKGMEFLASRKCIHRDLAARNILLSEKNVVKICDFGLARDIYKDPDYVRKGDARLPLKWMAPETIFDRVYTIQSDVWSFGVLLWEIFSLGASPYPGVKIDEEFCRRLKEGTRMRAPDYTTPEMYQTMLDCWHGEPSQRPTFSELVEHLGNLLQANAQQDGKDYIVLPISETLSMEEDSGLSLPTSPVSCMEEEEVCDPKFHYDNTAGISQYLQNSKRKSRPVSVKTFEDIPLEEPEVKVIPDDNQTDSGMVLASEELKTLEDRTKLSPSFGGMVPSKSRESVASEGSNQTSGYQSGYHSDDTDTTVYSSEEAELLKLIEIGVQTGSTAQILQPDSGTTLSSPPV

O=C(Nc1cccc(Cl)c1)c1cccnc1NC1CCN(Cc2ccccc2)CC1
active: HUVEC [1]

CC(c1ncnc(Cl)c1F)N1CCC(Nc2ncccc2C(=O)Nc2cccc(Cl)c2)CC1 (stereo not given)
active: [2] Dose-dependent effect | HUVEC [3] Dose-dependent effect | HUVEC [4] Dose-dependent effect | [5] | Aorta Dose-dependent effect | HUVEC [1] | HUVEC [6] Dose-dependent effect | HUVEC [7] | [8] Dose-dependent effect | HUVEC [9] Dose-dependent effect | HUVEC [10] Dose-dependent effect | [11] Dose-dependent effect | HUVEC [12] | [13]
